The source of these data is ChEMBL document CHEMBL1144664, “Design, synthesis, and SAR of new pyrrole-oxindole progesterone receptor modulators leading to 5-(7-fluoro-3,3-dimethyl-2-oxo-2,3-dihydro-1H-indol-5-yl)-1-methyl-1H-pyrrole-2-carbonitrile (WAY-255348)” (J Med Chem, 2008).

The target of data set [1] is T1, Estrogen receptor (Homo sapiens) (UniProt P03372).
T1 sequence (whole entry): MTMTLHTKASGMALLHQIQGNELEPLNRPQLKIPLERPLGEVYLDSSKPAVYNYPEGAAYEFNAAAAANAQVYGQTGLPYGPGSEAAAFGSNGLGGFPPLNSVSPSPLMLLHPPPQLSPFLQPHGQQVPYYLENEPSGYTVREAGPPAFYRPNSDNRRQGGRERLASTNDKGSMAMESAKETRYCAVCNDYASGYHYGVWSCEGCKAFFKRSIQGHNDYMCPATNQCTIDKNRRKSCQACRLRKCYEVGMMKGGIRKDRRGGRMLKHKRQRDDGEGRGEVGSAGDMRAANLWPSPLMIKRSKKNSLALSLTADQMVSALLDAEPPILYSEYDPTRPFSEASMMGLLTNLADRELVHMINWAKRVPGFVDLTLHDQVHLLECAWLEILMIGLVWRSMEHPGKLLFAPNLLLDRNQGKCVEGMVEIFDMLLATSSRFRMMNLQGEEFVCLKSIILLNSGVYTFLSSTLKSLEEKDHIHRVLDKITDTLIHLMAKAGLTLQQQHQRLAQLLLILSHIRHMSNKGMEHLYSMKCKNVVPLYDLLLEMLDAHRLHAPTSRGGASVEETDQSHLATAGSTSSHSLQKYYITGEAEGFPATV
The data set is described as follows: Antagonist activity at human ER ligand binding domain expressed in african green monkey COS7 cells in presence of 17-beta-estradiol by Gal4 hybrid assay. The class given is cell-based. The following applies: COS-7. The procedure, abridged:
(§1)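 Gal4-steroid receptor LBD fusion plasmid plus GAL4_UAS (5 copies, E1b TATA)-luciferase reporter, 50 ng/well each, transfected 16 h into COS-7 cells grown in phenol red-free DMEM with 10% charcoal/dextran-treated FBS. Compound treatment 20 h, then luciferase read-out. Antagonist mode uses 3 nM aldosterone (hMR) or 5 nM 17β-estradiol (hER). Values are the average of at least duplicate determinations.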

Another data set has as its system Rhesus monkey. The data set is described as follows: Effect on functionalis KI67 assessed as number of KI67 labeled cells of rhesus monkey. The class given is functional, Macaca mulatta. The procedure, abridged:
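Adult female rhesus macaques (n=3) with regular cycles dosed 10 mg/(kg·day) po in 2% Tween 80/0.5% methylcellulose with cherry flavoring for 28 days from cycle day 2. Serum estradiol and progesterone measured every 3 days. Necropsy on day 28. Uterine weights are of half the uterus; KI-67 and mitotic indices counted per 1000 cells. Values given as mean ± SE.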

For the next data set, the system named is Rattus norvegicus. The data set is described as follows: Drug level in Sprague-Dawley rat at 1 mg/kg, iv. In kind it is ADME, organism-based. The conditions noted are these: in vivo. Further details: dose 1 mg/kg, route intravenous. The procedure, abridged: (§2)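 Female Sprague–Dawley rats dosed as 1-in-4 cassette or discrete studies. iv in DMSO/PEG200 20:80; po in aqueous 2% Tween 80/0.5% methyl cellulose. Parameters reported: C0, Cmax, t1/2, plasma clearance, Vss, AUC0-inf and %F.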

Data set [2] can be described thus: Stability in cynomolgus monkey liver microsome assessed as half life. The conditions noted are these: liver microsomes. The class given is ADME, Macaca fascicularis. The procedure, abridged:
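Female rat, cynomolgus monkey and human liver microsome stability; half-life (min) reported.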

Data set [3] is described as follows: Volume of distribution at steady state in cynomolgus monkey at […], iv. In kind it is ADME, organism-based, Macaca fascicularis. Also noted: dose 0.25 mg/kg, route intravenous. The following applies: in vivo, read-out: Vdss.
Data set [4] in a line: Plasma clearance in Sprague-Dawley rat at 0.5 mg/kg, iv. The class given is ADME, organism-based. Further details: dose 0.5 mg/kg, route intravenous. The procedure, abridged:
as §2

Another data set deals with T2, Androgen receptor (Homo sapiens, UniProt P10275).
T2 sequence (P10275 whole entry): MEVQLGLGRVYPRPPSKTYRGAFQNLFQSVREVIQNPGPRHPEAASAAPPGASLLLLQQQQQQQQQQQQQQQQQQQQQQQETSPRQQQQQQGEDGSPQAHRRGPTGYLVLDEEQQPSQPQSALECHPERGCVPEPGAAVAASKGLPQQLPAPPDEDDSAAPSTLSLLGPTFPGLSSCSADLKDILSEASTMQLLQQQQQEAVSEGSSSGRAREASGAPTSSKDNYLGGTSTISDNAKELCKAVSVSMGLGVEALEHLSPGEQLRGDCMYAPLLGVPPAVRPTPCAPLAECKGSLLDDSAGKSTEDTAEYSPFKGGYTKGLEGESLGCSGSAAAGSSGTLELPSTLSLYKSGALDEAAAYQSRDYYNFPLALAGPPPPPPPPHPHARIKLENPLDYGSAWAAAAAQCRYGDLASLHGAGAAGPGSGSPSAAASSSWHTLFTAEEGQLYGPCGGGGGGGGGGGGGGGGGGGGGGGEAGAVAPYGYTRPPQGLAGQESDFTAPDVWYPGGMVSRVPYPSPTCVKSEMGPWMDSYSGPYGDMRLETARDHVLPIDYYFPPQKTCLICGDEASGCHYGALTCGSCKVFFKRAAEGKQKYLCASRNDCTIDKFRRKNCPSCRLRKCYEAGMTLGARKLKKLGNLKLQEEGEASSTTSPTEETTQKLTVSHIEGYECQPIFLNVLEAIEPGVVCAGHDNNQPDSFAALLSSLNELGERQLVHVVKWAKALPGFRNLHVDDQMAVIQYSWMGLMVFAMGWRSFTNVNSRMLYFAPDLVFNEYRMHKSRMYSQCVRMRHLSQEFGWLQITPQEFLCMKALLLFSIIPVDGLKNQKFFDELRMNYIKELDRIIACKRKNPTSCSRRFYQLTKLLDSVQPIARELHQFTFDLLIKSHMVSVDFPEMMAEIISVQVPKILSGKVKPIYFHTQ

Data set [5] is described as follows: Half life in cynomolgus monkey at 1 mg/kg, iv. The class given is ADME, organism-based, Macaca fascicularis. Also noted: dose 1 mg/kg, route intravenous. The conditions noted are these: in vivo.
Data set [6] is described as follows: Drug level in cynomolgus monkey at 1 mg/kg, iv. The following applies: in vivo. The class given is ADME, organism-based, Macaca fascicularis. Further details: dose 1 mg/kg, route intravenous.
The target of data set [7] is T1, Estrogen receptor (Homo sapiens). The data set is described as follows: Agonist activity at human ER ligand binding domain expressed in african green monkey COS7 cells by Gal4 hybrid assay. The following applies: COS-7. The class given is cell-based. The procedure, abridged:
as §1

The test system of data set [8] is Cynomolgus monkey. The data set is described as follows: Inhibition of ovulation in cynomolgus monkey assessed as luteal phase progesterone surge at 3 mg/kg. In kind it is functional. The conditions noted are these: Macaca fascicularis. The procedure, abridged: (§3)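 Normally cycling cynomolgus monkeys dosed orally, daily at 1, 3 or 10 mg/kg (n=4–6) or vehicle (n=2), in 2% Tween 80/0.5% methylcellulose for 30 days from cycle day 2. Serum sampled three times weekly; progesterone measured by radioimmunoassay to detect a luteal-phase rise as the sign of ovulation.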

Data set [9] deals with Cynomolgus monkey. Briefly: Inhibition of ovulation in cynomolgus monkey assessed as basal level of progesterone at 10 mg/kg. In kind it is functional, organism-based. Also noted: dose 10 mg/kg. The following applies: Macaca fascicularis. The procedure, abridged: as §3
The nature of data set [10]: AUC (0 to infinity) in cynomolgus monkey at 5 mg/kg, po. The class given is ADME, organism-based, Macaca fascicularis. Further details: dose 5 mg/kg, route oral, time infinity. The conditions noted are these: plasma.

Activity calls are given as the source filed them.

In general, half-life refers to the time needed for the level to fall by half in the phase considered. One may read the clearance as a measure of how efficiently the substance is removed, as volume per time. What is called IC50 is the point on the concentration scale where inhibition reaches its midpoint. Broadly, the ED50 is the dose that gives a 50% effect, or the effect in half of the subjects. By AUC(0-inf) is commonly meant total exposure, with the tail of the curve extrapolated. As to `Cn1c(C#N)ccc1-c1cc(F)c2c(c1)C(C)(C)C(=O)N2`, the result in data set [1] and in [7] was inactive. The Activity with Rhesus monkey is recorded as 105. In the data set on Rattus norvegicus, this compound yielded a Drug uptake of 528 ng/mL. The half-life was 0.317 h in [2] and 7.8 h in [5]. Also, the Vd in data set [3] was found to be 3.9 L/kg. In data set [4], this compound displayed a clearance of 4 mL/min/kg. On Androgen receptor, this compound had a half-maximal inhibitory concentration (IC50) of 196 nM. Besides, the C0 in data set [6] is 856 ng/mL. Moreover, the 50% effective dose (ED50) in the data set with Cynomolgus monkey [8] stood at 1.6 mg/kg. Besides, the outcome in the data set on Cynomolgus monkey [9] was Active. Moreover, the area under the curve AUC(0-inf) in data set [10] amounted to 5740 ng·h/mL.
